Measured values collected from several papers.
Target: Serine/threonine-protein kinase DCLK2 (DCLK2, Homo sapiens, UniProt Q8N568)
One construct used (Q8N568 1-766): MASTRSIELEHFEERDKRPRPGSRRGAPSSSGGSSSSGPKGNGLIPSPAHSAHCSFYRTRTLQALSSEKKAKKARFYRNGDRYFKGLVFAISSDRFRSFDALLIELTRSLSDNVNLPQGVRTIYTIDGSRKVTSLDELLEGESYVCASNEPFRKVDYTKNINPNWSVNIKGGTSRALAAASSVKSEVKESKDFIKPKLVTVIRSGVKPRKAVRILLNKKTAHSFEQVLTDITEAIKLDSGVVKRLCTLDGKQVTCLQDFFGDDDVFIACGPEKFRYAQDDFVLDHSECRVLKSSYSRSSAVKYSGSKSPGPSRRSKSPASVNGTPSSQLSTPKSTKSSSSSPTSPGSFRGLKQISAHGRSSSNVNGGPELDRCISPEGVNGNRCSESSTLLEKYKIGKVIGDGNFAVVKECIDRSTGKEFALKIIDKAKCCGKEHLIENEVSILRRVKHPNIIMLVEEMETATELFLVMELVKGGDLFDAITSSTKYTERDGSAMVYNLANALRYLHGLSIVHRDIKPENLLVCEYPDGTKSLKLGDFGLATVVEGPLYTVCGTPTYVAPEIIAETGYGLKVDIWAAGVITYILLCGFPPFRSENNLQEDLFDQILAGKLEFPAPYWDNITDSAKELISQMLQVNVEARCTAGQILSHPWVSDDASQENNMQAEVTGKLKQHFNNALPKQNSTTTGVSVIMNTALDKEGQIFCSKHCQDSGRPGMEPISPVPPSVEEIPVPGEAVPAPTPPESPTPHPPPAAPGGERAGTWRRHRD

| Compound | observed | method | tested at | remaining binding [%] |
| --- | --- | --- | --- | --- |
| CN(c1nccc(-c2cnn3ncccc23)n1)C1CC1 | binding | – | 1 µM | 100 |
| COc1ncc2cc3ccccc3nc2c1C#N | cell-free assay | competition with immobilised ligand | 5 µM | 94 |
| Cc1cnn2ncc(-c3ccnc(N(C)C)n3)c2c1 | binding | – | 1 µM | 100 |
| O=C1NC(c2ccccn2)Sc2ccccc21 (stereo not shown) | cell-free assay | competition with immobilised ligand | 1 µM | 92 |
| CNC(=O)[C@@H]1CC[C@@H](n2c(-c3ccc4cnccc4c3)nc3ccc(C(=O)NCc4cccc(C(N)=O)c4)cc32)C1 | binding | competition with immobilised ligand | 1 µM | 100 |
| O=C(NCC1CCOCC1)c1n[nH]cc1NC(=O)c1c(F)cccc1F | binding | competition with immobilised ligand | 1 µM | 100 |
| Cc1cnc(Nc2ccc(C(=O)N3CCC(N4CCCC4)CC3)cc2)nc1-c1cc2ccccc2s1 | binding | competition with immobilised ligand | 1 µM | 100 |
| CCN1CCN(Cc2ccc(C(=O)Nc3ccc(C)c(Oc4ccc5c(c4)CC(=O)N5)c3)cc2C(F)(F)F)CC1 | binding | competition with immobilised ligand | 1 µM | 92 |
| c1cncc(-c2cccc(Nc3nccc(NC4CCCCC4)n3)c2)c1 | binding | competition with immobilised ligand | 10 µM | 100 |
| CN(C)c1ncc(F)c(-c2cnn3ncccc23)n1 | binding | – | 1 µM | 96 |
| FC(F)(F)Oc1cccc(-c2cnc3ccc(-c4ccncc4)nn23)c1 | cell-free assay | competition with immobilised ligand | 5 µM | 100 |
| Cc1cc(-n2nc(Cc3cc(F)cc(C(F)(F)F)c3)nc2C)ccc1C(N)=O | cell-free assay | competition with immobilised ligand | 1 µM | 100 |
| O=C(c1ccc(Nc2nccc(-c3cc4ccccc4s3)n2)cc1)N1CCC(N2CCCC2)CC1 | binding | competition with immobilised ligand | 1 µM | 97 |
| CCC(=O)N[C@H]1CC[C@@H](C(=O)N(C)c2ccc(-c3nc4ccccc4o3)cc2)C1 | cell-free assay | competition with immobilised ligand | 1 µM | 98 |
| O=C(NCCCN1CCOCC1)c1ccc(Nc2ncc(Cl)c(-c3ccc(Cl)s3)n2)cc1 | binding | competition with immobilised ligand | 1 µM | 78 |
| CCOC(=O)c1cc2cc(-c3cc(C(=O)NCc4ccc(C(=O)O)cc4)nn3C)ccc2[nH]1 | cell-free assay | competition with immobilised ligand | 0.1 µM | 100 |
| F[C@@H]1CCN(c2nccc(-c3cnn4ncccc34)n2)C1 | binding | – | 1 µM | 88 |
| NS(=O)(=O)c1cc(NC(=O)C2(c3ccccc3Cl)CC2)ccc1Oc1cccc(Cl)c1 | cell-free assay | competition with immobilised ligand | 1 µM | 74 |
| Nc1ncc2c(n1)-c1c([nH]c3ccc(C#CC4CC4)cc13)CCCC2 | binding | competition with immobilised ligand | 1 µM | 89 |
